Assays:
gmAhr1a [1] = target: T1, gmAhr1a (Gadus morhua, UniProt A0A6H1Z2L5); assay: Velocity sedimentation radioligand binding to in vitro expressed gmAhr1a; parameters: species or system Atlantic cod (Gadus morhua); details: single concentration, qualitative
T1 sequence (A0A6H1Z2L5 1-957): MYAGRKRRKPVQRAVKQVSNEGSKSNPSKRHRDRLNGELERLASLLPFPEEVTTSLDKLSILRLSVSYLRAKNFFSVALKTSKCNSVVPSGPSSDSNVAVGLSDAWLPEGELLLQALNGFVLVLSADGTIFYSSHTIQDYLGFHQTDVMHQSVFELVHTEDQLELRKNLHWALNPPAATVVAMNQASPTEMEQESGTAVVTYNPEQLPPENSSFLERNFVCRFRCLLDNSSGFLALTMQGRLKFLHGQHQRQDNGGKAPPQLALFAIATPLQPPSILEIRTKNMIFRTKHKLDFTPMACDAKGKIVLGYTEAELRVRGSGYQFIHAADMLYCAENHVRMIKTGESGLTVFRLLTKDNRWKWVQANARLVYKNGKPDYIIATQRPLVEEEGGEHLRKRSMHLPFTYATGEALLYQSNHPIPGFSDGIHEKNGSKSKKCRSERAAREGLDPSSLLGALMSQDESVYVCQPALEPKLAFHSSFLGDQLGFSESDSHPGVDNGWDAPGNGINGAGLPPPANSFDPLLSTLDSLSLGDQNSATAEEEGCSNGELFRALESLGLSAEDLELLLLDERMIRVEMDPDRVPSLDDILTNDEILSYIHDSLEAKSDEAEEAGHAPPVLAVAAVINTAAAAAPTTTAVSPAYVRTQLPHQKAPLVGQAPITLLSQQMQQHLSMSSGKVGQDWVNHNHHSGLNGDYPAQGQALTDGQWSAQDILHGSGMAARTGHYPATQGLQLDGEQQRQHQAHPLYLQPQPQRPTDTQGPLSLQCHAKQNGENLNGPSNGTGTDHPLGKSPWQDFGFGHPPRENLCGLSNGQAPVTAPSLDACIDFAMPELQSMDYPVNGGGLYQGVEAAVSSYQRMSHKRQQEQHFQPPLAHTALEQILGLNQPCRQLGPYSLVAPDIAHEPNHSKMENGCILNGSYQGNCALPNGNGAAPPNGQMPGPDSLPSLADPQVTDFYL

gmAhr2a [2] = target: T2, gmAhr2a (Gadus morhua, UniProt A0A6H1Z3G8); assay: Velocity sedimentation radioligand binding to in vitro expressed gmAhr2a; parameters: species or system Atlantic cod (Gadus morhua); details: [3H]BNF 10 nM, single concentration, qualitative
T2 sequence (A0A6H1Z3G8 1-1127): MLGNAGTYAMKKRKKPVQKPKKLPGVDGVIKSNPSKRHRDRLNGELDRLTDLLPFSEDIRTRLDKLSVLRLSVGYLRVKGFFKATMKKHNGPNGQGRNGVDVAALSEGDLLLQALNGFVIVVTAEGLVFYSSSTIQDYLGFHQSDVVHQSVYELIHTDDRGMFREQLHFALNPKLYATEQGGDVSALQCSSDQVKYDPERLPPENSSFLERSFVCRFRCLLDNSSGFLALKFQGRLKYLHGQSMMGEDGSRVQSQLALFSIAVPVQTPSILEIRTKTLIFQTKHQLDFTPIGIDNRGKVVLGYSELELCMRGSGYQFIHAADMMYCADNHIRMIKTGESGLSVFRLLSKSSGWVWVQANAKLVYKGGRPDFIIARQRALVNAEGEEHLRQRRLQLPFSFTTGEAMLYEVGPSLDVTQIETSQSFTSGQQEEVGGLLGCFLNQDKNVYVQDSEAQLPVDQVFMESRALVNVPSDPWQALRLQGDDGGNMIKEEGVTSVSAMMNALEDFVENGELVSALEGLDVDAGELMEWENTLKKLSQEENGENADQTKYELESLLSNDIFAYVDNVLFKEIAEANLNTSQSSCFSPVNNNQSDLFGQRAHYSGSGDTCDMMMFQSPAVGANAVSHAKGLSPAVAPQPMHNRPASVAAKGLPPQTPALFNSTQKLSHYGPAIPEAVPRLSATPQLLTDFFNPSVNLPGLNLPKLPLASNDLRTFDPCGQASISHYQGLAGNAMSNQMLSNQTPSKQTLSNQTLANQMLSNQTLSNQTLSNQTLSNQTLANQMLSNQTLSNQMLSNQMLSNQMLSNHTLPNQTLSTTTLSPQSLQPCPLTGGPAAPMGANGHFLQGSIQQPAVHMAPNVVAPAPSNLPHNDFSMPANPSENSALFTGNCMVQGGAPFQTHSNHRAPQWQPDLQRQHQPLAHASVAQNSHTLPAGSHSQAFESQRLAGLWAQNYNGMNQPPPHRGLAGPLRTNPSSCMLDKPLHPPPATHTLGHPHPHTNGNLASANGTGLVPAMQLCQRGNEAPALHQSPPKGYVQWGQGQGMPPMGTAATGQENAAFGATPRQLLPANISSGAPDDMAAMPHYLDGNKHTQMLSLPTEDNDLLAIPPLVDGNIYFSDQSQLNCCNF

fhAhr2a = assay: Velocity sedimentation radioligand binding to in vitro expressed fhAhr2a; parameters: species or system Fundulus heteroclitus; details: single concentration, qualitative
gmAhr1a [3] = target: T1, gmAhr1a; assay: XRE luciferase reporter gene assay in COS-7 cells, gmAhr1a with gmArnt1; type: cell-based, Atlantic cod (Gadus morhua); details: for Activation of transcription of XRE-controlled luciferase reporter gene: increasing concentrations; for Shape of concentration-response: at higher concentrations
gmAhr2a [4] = target: T2, gmAhr2a; assay: XRE luciferase reporter gene assay in COS-7 cells, gmAhr2a with gmArnt1; type: cell-based, Atlantic cod (Gadus morhua); details: for Activation of transcription of XRE-controlled luciferase reporter gene: increasing concentrations
COS-7 cells = assay: Cytotoxicity in COS-7 cells; type: cell-based, simian; details: for TCDD the effect is at the highest concentration
gmahr1a and gmahr2a = assay: Ex vivo precision-cut liver slices, gmahr1a and gmahr2a mRNA expression; type: cell-based, Atlantic cod (Gadus morhua); details: cod liver slices ex vivo, increasing concentrations
cyp1a = assay: Ex vivo precision-cut liver slices, cyp1a mRNA expression by qPCR; type: cell-based, Atlantic cod (Gadus morhua); details: cod liver slices ex vivo, 1 nM was the lowest concentration used
[5] = system: precision-cut liver slices; assay: Viability of precision-cut liver slices; type: cell-based, Atlantic cod (Gadus morhua); details: 100 nM
Procedure, shortened: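 Precision-cut liver slices from juvenile Atlantic cod of both sexes (about 1.5–2 years old; tank-held in natural seawater at 9 °C, 12:12 h light/dark). Slices were exposed to Ahr agonist test compounds in 0.01% DMSO, with n=5–7 per compound. Viability was read by MTT reduction and cytotoxicity by LDH release.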

Row | SMILES | Specific binding of [3H]BNF (gmAhr1a [1]; [3H]BNF 10 nM) | Specific binding of [3H]BNF (gmAhr2a [2]) | Specific binding of [3H]BNF (fhAhr2a; [3H]BNF 10 nM) | Activation of transcription of XRE-controlled luciferase reporter gene (gmAhr1a [3]; COS-7 cells, gmAhr1a) | Shape of concentration-response (gmAhr1a [3]; gmAhr1a) | Activation of transcription of XRE-controlled luciferase reporter gene (gmAhr2a [4]; COS-7 cells, gmAhr2a) | Cell viability (COS-7 cells) | Alterations in the expression of gmahr1a and gmahr2a (gmahr1a and gmahr2a) | EC50 (in words) (gmAhr1a [3]; COS-7 cells, gmAhr1a, luciferase reporter) | EC50 (in words) (gmAhr2a [4]; COS-7 cells, gmAhr2a, luciferase reporter) | Concentration at which cyp1a expression was induced (cyp1a) [nM] | Specific binding of [3H]TCDD (gmAhr1a [1]; [3H]TCDD 2 nM) | Specific binding of [3H]TCDD (fhAhr2a; [3H]TCDD 2 nM) | EC50 (gmAhr1a [3]) [nM] | Emax (gmAhr1a [3]; gmAhr1a compared with gmAhr2a) | EC50 (gmAhr2a [4]) [nM] | Viability of liver slices [5]
1 | O=c1cc(-c2ccccc2)oc2ccc3ccccc3c12 [BNF, β-naphthoflavone] | highest amount of specific binding | only weak or no specific binding | only weak or no specific binding | activated | tendencies to a biphasic concentration-response | activated | no significant alterations in cell viabilities | – | – | – | – | – | – | – | – | – | –
2 | c1ccc2c(c1)cc1ccc3cccc4ccc2c1c34 [B[a]P] | – | – | – | activated | – | activated | – | no significant differences in transcript levels | – | – | – | – | – | – | – | – | –
3 | O=Cc1c2[nH]c3ccccc3c2cc2[nH]c3ccccc3c12 [FICZ, 6-formylindolo[3,2-b]carbazole] | – | – | – | activated | bi-phasic concentration-response | activated | no significant alterations in cell viabilities | – | picomolar range | picomolar range | 1 | – | – | – | – | – | –
4 | Clc1ccc(-c2cc(Cl)c(Cl)c(Cl)c2)cc1Cl [PCB126, 3,3′,4,4′,5-pentachlorobiphenyl] | – | – | – | activated | – | activated | – | – | – | – | – | – | – | – | – | – | –
5 | Clc1cc2c(cc1Cl)Oc1cc(Cl)c(Cl)cc1O2 [TCDD, 2,3,7,8-Tetrachlorodibenzo-p-dioxin] | – | – | – | activated | – | activated | slight reduction in cell viability | no significant differences in transcript levels | – | – | 1 | Specific binding of [^3H]TCDD was observed | Specific binding of [^3H]TCDD was observed | ~1 | very similar | ~10 | reduced viability

— paper PMC7003535 (Environmental science & technology, 2020)
